NR2E3 ag-1: human photoreceptor-specific nuclear receptor agonism. Q9Y5X4. CHO-S Gal4-NCOR/VP16-NR2E3 two-hybrid, luciferase. inhibition of corepressor binding, % at 3.98 µM. 360,000 tested, 0.35% active;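 active = inhibition above the mean of all tested compounds plus 3 SD, cut at about 70% in these data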;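 also: 0% = DMSO with NR2E3 transfected cells and 100% = cells lacking NR2E3 construct; higher means lower luciferase signal from less NR2E3 corepressor binding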
NR2E3 ag-2: NR2E3 (human) agonism | Q9Y5X4 | GST-NR2E3/biotin-RetCOR TR-FRET, 1536-well | inhibition of corepressor binding, % at 4.78 µM | 320,000 tested, 0.12% active;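 active = percent inhibition above the cutoff of mean plus 3 SD of all tested compounds, set per screening campaign, cut at about 20% in these data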;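 also: 0% = DMSO wells and 100% = biotin wells as full block of FRET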
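System: GST-tagged NR2E3 plus biotinylated RetCOR corepressor; Amount: 1.35 nM GST-tagged NR2E3 final; Dosing: single nominal compound dose of 4.8 µM; Schedule: 5 h incubation at 4 °C; Technique: TR-FRET with europium anti-GST and streptavidin-D2, 340 nm excitation; Controls: biotin wells as high control, 0.6% DMSO wells as low control.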
NR1D1 modulator: modulators of human Rev-erb alpha DNA binding; P20393; AID 1259318; activity, % at 10 µM; Rev-erbα–FITC-DNA binding, fluorescence polarization, 90 min; 370,000 tested, 0.79% active;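 active = activity above about 14%, limit read from the data; passing the limit was not always enough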;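 also: 0% = DMSO wells with 35 nM protein and 100% = DMSO wells with 750 nM protein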
Target sequence (P20393 whole entry, looked up): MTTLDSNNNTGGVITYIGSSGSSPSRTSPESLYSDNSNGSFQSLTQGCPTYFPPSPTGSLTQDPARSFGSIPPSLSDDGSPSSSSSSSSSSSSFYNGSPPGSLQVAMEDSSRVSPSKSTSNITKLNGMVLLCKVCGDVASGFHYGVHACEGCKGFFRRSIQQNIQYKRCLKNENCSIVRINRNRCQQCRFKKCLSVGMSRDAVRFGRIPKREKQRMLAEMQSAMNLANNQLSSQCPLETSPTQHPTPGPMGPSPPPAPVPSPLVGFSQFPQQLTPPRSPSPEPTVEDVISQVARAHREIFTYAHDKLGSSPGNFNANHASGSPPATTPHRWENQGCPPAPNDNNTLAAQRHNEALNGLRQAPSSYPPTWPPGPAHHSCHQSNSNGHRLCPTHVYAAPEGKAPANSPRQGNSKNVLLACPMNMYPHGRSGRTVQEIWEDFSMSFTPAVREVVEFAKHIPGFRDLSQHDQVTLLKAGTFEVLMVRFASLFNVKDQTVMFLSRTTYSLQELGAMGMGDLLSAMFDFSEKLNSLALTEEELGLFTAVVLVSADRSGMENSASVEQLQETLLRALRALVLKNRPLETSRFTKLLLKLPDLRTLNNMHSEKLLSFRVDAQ
PG9 binder: small molecules binding HIV-1 gp120 antibody PG9; TR-FRET gp120-PG9 antibody binding; AID 624416; 360,000 tested, 0.43% active; inhibition, % at 6.7 µM; in the data active = inhibition above about 8.5%
PG9 binder conf: PG9 antibody binding, confirmed | shares compounds with PG9 binder | TR-FRET PG9 antibody binding, biochemical | inhibition, % at 6.7 µM | 1,500 tested, 90% active | AID 651571; in the data active = inhibition above about 9%
PGV04 Ab binding: binds control antibody PGV04 in PG9 binder counter-screen; shares compounds with PG9 binder; TR-FRET PGV04 antibody-gp120 binding, biochemical; inhibition, % at 6.7 µM; 1,500 tested, 95% active; AID 651604; in the data active = inhibition above about 9.5%
PG9 bind DR: small molecules binding HIV-1 gp120 antibody PG9; 95 tested, under 10 active; IC50, µM; shares compounds with PG9 binder; AID 651848; TR-FRET PG9 antibody-gp120 binding inhibition; in the data active = IC50 below about 10 µM
PGV04 binding DR: binds control antibody PGV04 in PG9 counter-screen | 95 tested, 20% active | IC50, µM | shares compounds with PG9 binder | TR-FRET binding to control antibody PGV04
PG126 DR counter: counter-screen for PG9 binders: binding to control antibody PG126; shares compounds with PG9 binder; TR-FRET binding to antibody PG126, counterscreen; IC50, µM; 95 tested, 20% active; AID 651939
NR1D1 mod conf: Rev-erb alpha (human) modulation, hit confirmation. 3,000 tested, 61% active. activation, % at 25 µM. AID 1259319. shares compounds with NR1D1 modulator. Rev-erb alpha FITC-DNA binding, fluorescence polarization, 90 min;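 active = activation at or above a set limit, or at least 3 SD above the negative control mean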;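 also: 0% = 35 nM protein with DMSO and 100% = 750 nM protein high control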
RORg DNA counter: counter-screen for Rev-erb alpha modulators: RORgamma DNA binding; shares compounds with NR1D1 modulator; 910 tested, 8% active; IC50, µM; purified RORgamma protein-FITC-DNA binding, fluorescence polarization;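 active = Compounds whose fitted half-maximal concentration for disrupting protein-DNA binding is below 10 micromolar; the record names Rev-erb in its text, so the target is in doubt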
* marks the source's active call; other numbers are inactive results; i = inactive; · = not tested or not shown. An excerpt weighted towards active compounds, which were near 1.4% of everything screened. Rule as the data show it, unless noted: active = IC50 below about 9 µM; inactive = the rest.

SMILES | NR2E3 ag-1 | NR2E3 ag-2 | NR1D1 modulator | PG9 binder | PG9 binder conf | PGV04 Ab binding | NR1D1 mod conf | others
COC(=O)[C@]12C[C@H](CC(=O)NCc3ccccc3)C(=O)N(Cc3ccco3)C1=C[C@H](C(C)(C)C)O[C@@H]2C | · | · | 2 | · | · | · | ·
C[C@@H]1OCN(C)[C@H]2C[C@H]3c4[nH]c5cccc(-c6ccc7c(c6)OCO7)c5c4CCN3C[C@@H]12 | · | · | 3 | · | · | · | ·
Cc1ccccc1Nc1nn2c(=O)c3ccccc3nc2s1 | -70 | 0 | 37* | 36* | 31* | 47* | 19*
O=C(CSc1nc2ccccc2nc1N1CCCC1)N1CCN(C(c2ccccc2)c2ccccc2)CC1 | · | · | -8 | · | · | · | ·
C[C@H]1[C@@H](OC(=O)NC2CCC2)CC[C@@]23CCCN2C(=O)CCC[C@@H]13 | · | · | -7 | · | · | · | ·
Oc1ccccc1-c1nc(NCc2ccccc2)c2ccccc2n1 | -13 | 2 | 97* | 6 | · | · | 77* | RORg DNA counter=>40
N#Cc1c(N)nc(N2CCCC2)c(C#N)c1-c1ccc(Cl)cc1 | -8 | 1 | 146* | 25* | 19* | 28* | 106* | RORg DNA counter=>40
Cn1c(SCC(=O)Nc2ccc(S(=O)(=O)Nc3nccs3)cc2)nc2sc3c(c2c1=O)CCCC3 | · | · | -12 | · | · | · | ·
O=S(=O)([N-]c1nc2ccccc2nc1-n1cc[n+](Cc2ccccc2)c1)c1ccc(Cl)cc1 | -10 | -1 | 42* | 42* | 41* | 58* | 11
c1ccc(-c2c[nH]c3cccc(C4CCCCC4)c23)cc1 | · | · | 5 | · | · | · | ·
CCOc1c(N2CCOCC2)cnn(C)c1=O | · | · | 1 | · | · | · | ·
CN(C)C=Nc1ncc2c3ccccc3n(Cc3ccccc3)c2c1C#N | -44 | -2 | 34* | -3 | · | · | 30*
Cc1ccc(-n2nc3c(N4CCC(C(=O)NCCc5cccs5)CC4)nnc(C)c3c2C)cc1 | 10 | 1 | 30* | 12* | 25* | 36* | 36* | RORg DNA counter=>40
O=C(Cn1cnc2c(oc3nc4c(cc32)CCCC4)c1=O)Nc1cccc(Cl)c1 | 2 | 7 | 57* | 9.1* | 26* | 25* | 17 | PG9 bind DR=>67;PGV04 binding DR=i;PG126 DR counter=i
Cc1ccccc1NC(=O)c1c(C)nc(SCC(=O)OCc2ccccc2)c(C#N)c1-c1ccc(F)cc1 | 4 | -3 | 6 | -1 | · | · | ·
COCCn1c(C)cc(C(=O)COC(=O)c2cc3c(s2)CCC3)c1C | -3 | -2 | -22 | 1 | · | · | ·
Nc1ccc2nc3c(=O)n(CCc4ccccc4)c(=O)[nH]c3nc2c1 | -10 | -5 | 72* | -6 | · | · | 64* | RORg DNA counter=i
C=CCn1c(NC(=O)c2ccc(C)cc2)nc2ccccc21 | -16 | -1 | 27* | 40* | 26* | 40* | -1
N#Cc1ccc(NC(=O)c2sc3cc(C(F)(F)F)cnc3c2-c2cccs2)cc1 | -8 | 0 | 8 | -13 | · | · | ·
O=C(NC(=O)N1CCN(c2ccccc2)CC1)c1ccc(Cl)cc1 | -39 | -4 | 0 | -3 | · | · | ·
O=C(Nc1cccc(F)c1)c1ccc2c(c1)OCO2 | -90 | 3 | 1 | -1 | · | · | ·
COc1ccc(-c2ccc3c(c2)c(Sc2ccccc2)c(-c2cc(OC)cc(OC)c2)n3C)cc1 | 1 | · | 40* | 17* | 44* | 60* | 60* | RORg DNA counter=>40
O=C(CCCCCn1c(=S)[nH]c2ccc(N3CCOCC3)cc2c1=O)NCc1ccccc1Cl | 6 | -2 | -2 | -1 | · | · | ·
CC1=C2N=C(N)N(Cc3ccccc3)C(Cc3ccccc3)C2n2c(=O)n(-c3ccccc3)c(=O)n2C1 (stereo unspecified) | · | · | -4 | · | · | · | ·
O=C1C[C@@H](c2ccccc2)N=C2N(CC3CC3)C/C(=C/c3ccccc3)N12 | · | · | 2 | · | · | · | ·
SMILES | NR2E3 ag-1 | NR2E3 ag-2 | NR1D1 modulator | PG9 binder | PG9 binder conf | PGV04 Ab binding | NR1D1 mod conf | others
COC(=O)[C@]12C[C@H](CC(=O)NCc3cccc4ccccc34)C(=O)N(CCc3ccc(OC)c(OC)c3)C1=C[C@H](COCc1ccccc1)O[C@@H]2C | · | · | -2 | · | · | · | ·
COC(=O)C1CN(Cc2ccccc2)CCS(=O)(=O)N1Cc1ccc(C(F)(F)F)cc1 (stereo unspecified) | · | · | 8 | · | · | · | ·
COc1ccc(C(=O)Nc2nc3ccc(S(C)(=O)=O)cc3s2)cc1OC | -6 | 1 | 30* | 22* | 28* | 40* | 25*
COC(=O)Cn1c(=NC(=O)c2ccc(OC)c(OC)c2)sc2cc(OC)ccc21 | 4 | 5 | 64* | 33* | 61* | 75* | 31* | RORg DNA counter=>40
COc1ccc2oc(C(=O)Nc3nccs3)c(C)c2c1 | -199 | -10 | 36* | 12* | 21* | 46* | 17
COc1ccc(C(=O)C2(C(=O)NC3CCCC3)CC(c3ccccc3C(F)(F)F)=NO2)cc1 (stereo unspecified) | · | · | 4 | · | · | · | ·
O=c1c2ccccc2nc2sc(Nc3ccc(F)cc3)nn12 | -57 | 3 | 100* | 12* | 23* | 24* | 92* | RORg DNA counter=>40
Cc1cccc2c1CCC1CN(Cc3ccccc3)S(=O)(=O)N21 (stereo unspecified) | · | · | -6 | · | · | · | ·
CCc1nc2ccccc2c(C(=O)OCc2nc3ccccc3c(=O)[nH]2)c1C | -33 | · | 32* | 25* | 14* | 17* | 28* | RORg DNA counter=>40
Cc1ccccc1NCC(=O)N/N=C/c1ccc[nH]1 | · | · | -10 | · | · | · | ·
COC(=O)c1c(C(=O)c2ccc(Br)cc2)n(C)c2ccccc12 | -11 | 6 | 18* | 4 | · | · | 21*
CCc1nc(SCC(=O)NCc2ccco2)c2c3c(sc2n1)CCCC3 | -14 | 3 | 46* | 57* | 42* | 64* | 55* | RORg DNA counter=>40
COc1ccc(NC(=O)NNC(=O)COc2ccc3cc(Br)ccc3c2)cc1OC | -11 | -274 | 77* | 18* | 29* | 39* | 65* | RORg DNA counter=>40
COc1ccc(S[C@]2(C(=O)N3CCCC3)CC(=O)N(C(=O)CCc3ccccc3)[C@@H]2c2ccc(OC)cc2)cc1 | · | · | -2 | · | · | · | ·
Cc1ccc(CSc2nc3ccncc3n2CC(=O)Nc2cc(C)cc(C)c2)cc1 | -35 | 5 | 81* | 25* | 32* | 50* | 34* | RORg DNA counter=0.26*
C[C@H](NC(=O)c1ncn2c1c(=O)[nH]c1ccc(Br)cc12)c1ccccc1 | -17 | · | 133* | 20* | 43* | 52* | 24*
